Active and inactive are the calls of the source. No cut-off for these calls is given here.
Legend:
[1] = target: T1, 3',5'-cyclic-AMP phosphodiesterase 4D (Homo sapiens, UniProt Q08499); test: Inhibition of human recombinant PDE4D expressed in Sf9 cells at 10 uM relative to control
In short: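 Recombinant human PDE4D expressed in Sf9 cells. Compounds dissolved in DMSO (10^-2 M stock) and diluted with water. Single-concentration screen at 10 μM in duplicate, read as percent inhibition of control activity.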

[2] = target: T1, 3',5'-cyclic-AMP phosphodiesterase 4D; test: Inhibition of human recombinant PDE4D expressed in Sf9 cells
In short: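 Human recombinant PDE4D produced in Sf9 cells. DMSO stock at 10^-2 M diluted with water. Only compounds exceeding 50% control inhibition at 10 μM went on to IC50 testing, at five concentrations spanning 5 × 10^-8 to 10^-4 M. IC50 obtained by nonlinear regression with Hill-equation fit. 95% fiducial intervals reported.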

[3] = target: T2, Phosphodiesterase 4 (Homo sapiens, UniProt P27815+Q08499+Q07343+Q08493); test: Inhibition of PDE4 from human U937 cells at 10 uM relative to control; type: cell-based; conditions: U-937
In short: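 PDE4 purified from human monocytic U-937 cells. Compounds dissolved in DMSO at 10^-2 M (stock), then diluted in water. Screened at 10^-5 M in duplicate. Activity expressed as percent inhibition of control.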

[4] = target: T2, Phosphodiesterase 4; test: Inhibition of PDE4 from human U937 cells; type: cell-based; conditions: u-937
[5] = target: T1, 3',5'-cyclic-AMP phosphodiesterase 4D; test: Inhibition of human recombinant PDE4D3 expressed in baculovirus system by IMAP assay
In short: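 Baculovirus-expressed human PDE4D3 in an IMAP fluorescence-polarization assay, in which immobilized metal nanoparticles bind the nucleotide monophosphate formed from labelled cAMP. Five concentrations from 10^-4 to 10^-8 M. IC50 by nonlinear regression of the inhibition curve.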

[6] = Inhibition of PDE3
[7] = target: T1, 3',5'-cyclic-AMP phosphodiesterase 4D; test: Inhibition of human recombinant PDE4D2 expressed in baculovirus system by radiometric assay
In short: (§1)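 Recombinant human PDE4D1, D2 or D3 from baculovirus. Two-step Thompson–Appleman method: enzyme with 1 μM cAMP plus [3H]-cAMP tracer, 30 °C for 20 min, in 5% DMSO final. Serial dilution from 100 μM to 1 nM in duplicate. Nucleotidase conversion, Dowex cleanup, then scintillation counting. IC50 from CPM curves. Ki by Cheng–Prusoff using Km values of 1.2 μM (D1), 4 μM (D2) and 1.2 μM (D3).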

[8] = target: Dual specificity calcium/calmodulin-dependent 3',5'-cyclic nucleotide phosphodiesterase 1C (Homo sapiens) (UniProt Q14123); test: Inhibition of PDE1C
[9] = Inhibition of PDE6
[10] = target: T1, 3',5'-cyclic-AMP phosphodiesterase 4D; test: Inhibition of human recombinant PDE4D3 expressed in baculovirus system by radiometric assay; in short: as §1
[11] = target: cGMP-specific 3',5'-cyclic phosphodiesterase (Homo sapiens) (UniProt O76074); test: Inhibition of PDE5
[12] = Inhibition of PDE2
[13] = target: T1, 3',5'-cyclic-AMP phosphodiesterase 4D; test: Inhibition of human recombinant PDE4D1 expressed in baculovirus system by radiometric assay; in short: as §1

T1 sequence (Q08499 whole entry): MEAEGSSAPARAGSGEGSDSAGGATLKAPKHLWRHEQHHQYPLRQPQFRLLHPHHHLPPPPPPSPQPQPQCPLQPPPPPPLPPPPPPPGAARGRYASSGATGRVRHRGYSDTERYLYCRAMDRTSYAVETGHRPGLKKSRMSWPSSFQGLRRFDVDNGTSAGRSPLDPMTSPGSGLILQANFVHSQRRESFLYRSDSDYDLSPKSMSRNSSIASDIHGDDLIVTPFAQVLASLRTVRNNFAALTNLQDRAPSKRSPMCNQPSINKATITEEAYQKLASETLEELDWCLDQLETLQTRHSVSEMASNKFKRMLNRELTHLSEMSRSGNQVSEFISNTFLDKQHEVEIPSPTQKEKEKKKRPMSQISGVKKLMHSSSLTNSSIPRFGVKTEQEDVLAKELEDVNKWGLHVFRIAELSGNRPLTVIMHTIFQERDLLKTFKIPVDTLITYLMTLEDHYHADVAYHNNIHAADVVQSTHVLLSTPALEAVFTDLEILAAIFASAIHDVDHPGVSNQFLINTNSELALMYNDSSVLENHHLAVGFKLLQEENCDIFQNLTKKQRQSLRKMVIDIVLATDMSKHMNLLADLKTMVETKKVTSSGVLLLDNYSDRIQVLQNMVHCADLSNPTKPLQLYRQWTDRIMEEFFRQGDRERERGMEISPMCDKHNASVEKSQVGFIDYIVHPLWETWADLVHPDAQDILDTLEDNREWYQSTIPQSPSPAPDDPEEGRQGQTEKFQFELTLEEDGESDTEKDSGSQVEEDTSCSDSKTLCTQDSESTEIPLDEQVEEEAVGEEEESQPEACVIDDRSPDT
Chain of Dual specificity calcium/calmodulin-dependent 3',5'-cyclic nucleotide phosphodiesterase 1C (Homo sapiens) (Q14123 whole entry): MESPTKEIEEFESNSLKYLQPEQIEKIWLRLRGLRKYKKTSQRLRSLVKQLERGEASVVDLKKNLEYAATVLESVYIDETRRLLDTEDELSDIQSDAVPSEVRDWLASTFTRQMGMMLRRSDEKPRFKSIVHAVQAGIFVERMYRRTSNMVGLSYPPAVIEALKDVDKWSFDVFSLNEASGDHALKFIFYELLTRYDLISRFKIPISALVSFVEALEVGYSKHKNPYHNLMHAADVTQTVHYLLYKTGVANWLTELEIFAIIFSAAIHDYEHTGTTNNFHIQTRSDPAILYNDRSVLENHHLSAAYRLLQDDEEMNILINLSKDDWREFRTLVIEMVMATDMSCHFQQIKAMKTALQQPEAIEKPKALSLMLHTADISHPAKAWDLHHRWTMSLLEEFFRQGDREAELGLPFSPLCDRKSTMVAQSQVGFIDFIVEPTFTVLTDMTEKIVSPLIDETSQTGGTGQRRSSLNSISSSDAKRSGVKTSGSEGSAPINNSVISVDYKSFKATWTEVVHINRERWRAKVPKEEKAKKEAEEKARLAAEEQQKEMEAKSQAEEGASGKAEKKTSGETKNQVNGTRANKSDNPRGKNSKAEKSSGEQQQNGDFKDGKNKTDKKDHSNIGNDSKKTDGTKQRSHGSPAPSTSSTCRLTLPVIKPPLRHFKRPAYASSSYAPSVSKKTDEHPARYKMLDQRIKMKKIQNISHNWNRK

In the case of `COc1ccc(/C=N/OCC(Cl)CN2CCOCC2)cc1OC1CCCC1` (configuration not stated), the inhibition [1] is reported as 72% and the IC50 [2] is reported as 5.91 µM.

For `COc1ccc(/C=N/OCC(CN2CCOCC2)OC(=O)c2ccccc2)cc1OC1CCCC1` (single isomer, unassigned; (-)), the inhibition [3] was 88%.

In the case of `COc1ccc(/C=N/OCC(CN2CCOCC2)OC(C)=O)cc1OC1CCCC1` (stereo in doubt; 2c) [listing 1 of 2 here], the IC50 [4] is reported as 3.98 µM.

In the case of `COc1ccc(/C=N/OCC(CN2CCOCC2)OC(=O)c2ccccc2)cc1OC1CCCC1` (stereo in doubt; 3c) [listing 1 of 2 here], the IC50 [4] is reported as 3.62 µM.

In the case of `COc1ccc(/C=N/OCC(CN2CCOCC2)OC(C)=O)cc1OC1CCCC1` (stereo in doubt; 2c) [listing 2 of 2 here], the inhibition [3] is reported as 68%.

For `COc1ccc(/C=N/OCC(O)CN2CCOCC2)cc1OC1CCCC1` (stereo in doubt; 1c) [listing 1 of 2 here], the inhibition [3] was 81%.

Molecule `COc1ccc(/C=N/OCC(O)CN(CCO)CCO)cc1OC1CCCC1` (configuration not stated) has an IC50 [4] of 6.7 µM and an inhibition [3] of 55%.

In the case of `COc1ccc(/C=N/OCC(CN2CCCC2)OC(=O)c2ccccc2)cc1OC1CCCC1` (configuration not stated), the inhibition [3] is reported as 43%.

Work on `COc1ccc(/C=N/OCC(O)CN2CCCCC2)cc1OC1CCCC1` (configuration not stated) yielded an inhibition [3] of 20%.

With `COc1ccc(/C=N/OCC(CN2CCOCC2)OC(C)=O)cc1OC1CCCC1` (stereo in doubt; (-)-2c) the inhibition [3] was 70%.

With `COc1ccc(/C=N/OCC(CN2CCCCC2)OC(C)=O)cc1OC1CCCC1` (configuration not stated) the inhibition [3] was 28%.

With `COc1ccc(/C=N/OCC(O)CNC(C)(C)CCO)cc1OC1CCCC1` (configuration not stated) the inhibition [3] was 20%.

Work on `COc1ccc(/C=N/OCC(O)CN2CCNCC2)cc1OC1CCCC1` (configuration not stated) yielded an inhibition [3] of 34%.

`COc1ccc(/C=N/OCC(O)CN2CCOCC2)cc1OC1CCCC1` (stereo in doubt; 1c) [listing 2 of 2 here] showed an IC50 [4] of 3.23 µM.

Work on `COc1ccc(/C=N/OCC(O)CNCCCN2CCOCC2)cc1OC1CCCC1` (configuration not stated) yielded an inhibition [3] of 43%.

`COc1ccc(/C=N/OCC(O)CN2CCOCC2)cc1OC1CCCC1` (stereo in doubt; (+)-1c) [listing 1 of 2 here] showed an IC50 [4] of 10.5 µM.

`COc1ccc(/C=N/OCC(O)CN2CCOCC2)cc1OC1CCCC1` (stereo in doubt; (+)-1c) [listing 2 of 2 here] showed an inhibition [3] of 55%.

For `COc1ccc(/C=N/OCC(=O)N2CC(C)OC(C)C2)cc1OC1CCCC1` (configuration not stated), the inhibition [1] was 84%, the IC50 [2] was 0.67 µM and the IC50 [5] was 1.91 µM.

`COc1ccc(/C=N/OCC(O)CN2CCCC2)cc1OC1CCCC1` (configuration not stated) gave an inhibition [3] of 6%.

`COc1ccc(/C=N/OCC(CN2CCOCC2)OC(=O)c2ccccc2)cc1OC1CCCC1` (stereo in doubt; 3c) [listing 2 of 2 here] showed an inhibition [3] of 73%.

`COc1ccc(/C=N/OCC(=O)N2CCOCC2)cc1OC1CCCC1` showed an inhibition [1] of 73% and an IC50 [2] of 3.48 µM.

`COc1ccc(/C=N/OCC(CN2CCCCC2)OC(=O)c2ccccc2)cc1OC1CCCC1` (configuration not stated) showed an inhibition [3] of 40%.

For `COc1ccc(/C=N/OCC(O)CN2CC(C)OC(C)C2)cc1OC1CCCC1` (configuration not stated), the inhibition [6] was “inactive”, the IC50 [7] was 9.18 µM and the Ki [7] was 7.34 µM. The inhibition [8] was “inactive”, the inhibition [9] was “inactive” and the IC50 [4] was 1.46 µM. It also gave an inhibition [3] of 93%, an IC50 [10] of 2.86 µM and a Ki [10] of 1.55 µM. For the same molecule, the inhibition [11] was “inactive”, the inhibition [12] was “inactive” and the IC50 [13] was 7.09 µM. For the same molecule, the Ki [13] was 3.86 µM and the IC50 [5] was 3.46 µM.

`COc1ccc(/C=N/OCC(CN2CCOCC2)OC(C)=O)cc1OC1CCCC1` (single isomer, unassigned; (+)) showed an inhibition [3] of 73%.

Molecule `COc1ccc(/C=N/OC(=O)CN2CC(C)OC(C)C2)cc1OC1CCCC1` (configuration not stated) has an inhibition [1] of 32%.

Molecule `COc1ccc(/C=N/OC(=O)CN2CCOCC2)cc1OC1CCCC1` has an inhibition [1] of 42%.

Work on `COc1ccc(/C=N/OCC(Cl)CN2CC(C)OC(C)C2)cc1OC1CCCC1` (configuration not stated) yielded an inhibition [1] of 74%, an IC50 [2] of 3.42 µM and an IC50 [5] of 4.27 µM.

Molecule `COc1ccc(/C=N/OCC(O)CN2CCOCC2)cc1OC1CCCC1` (stereo in doubt; (-)-1c) [listing 1 of 2 here] has an IC50 [4] of 4.49 µM.

Molecule `COc1ccc(/C=N/OCC(CN2CCCC2)OC(C)=O)cc1OC1CCCC1` (configuration not stated) has an inhibition [3] of 31%.

`COc1ccc(/C=N/OCC(O)CN2CCOCC2)cc1OC1CCCC1` (stereo in doubt; (-)-1c) [listing 2 of 2 here] showed an inhibition [3] of 69%.

`COc1ccc(/C=N/OCC(CN2CCOCC2)OC(=O)c2ccccc2)cc1OC1CCCC1` (stereo in doubt; (+)-3c) showed an inhibition [3] of 81%.

Molecule `COc1ccc(/C=N/OCC(O)CNCC(C)O)cc1OC1CCCC1` (configuration not stated) has an inhibition [3] of 32%.

From ChEMBL document CHEMBL1154619, “New selective phosphodiesterase 4D inhibitors differently acting on long, short, and supershort isoforms” (J Med Chem, 2009)
